Data taken from ChEMBL document CHEMBL3045981, “Synthesis and insecticidal activities of novel N-sulfenyl-N'-tert-butyl-N,N'-diacylhydrazines. 2. N-substituted phenoxysulfenate derivatives” (2008).
In brackets after ≈: the same amount, converted by molar mass.

Experiments:
Assay type in all cases: functional
[1] = system: Mythimna separata; test: Stomach toxicity against Mythimna separata (Oriental armyworm) fourth-instar larvae reared on compound pre-treated corn leaves assessed as insect mortality at 5 mg/kg measured 4 days post compound treatment
[2] = system: Mythimna separata; test: Stomach toxicity against Mythimna separata (Oriental armyworm) fourth-instar larvae reared on compound pre-treated corn leaves assessed as insect mortality at 2.5 mg/kg measured 4 days post compound treatment
[3] = system: Mythimna separata; test: Stomach toxicity against Mythimna separata (Oriental armyworm) fourth-instar larvae reared on compound pre-treated corn leaves assessed as insect mortality at 25 mg/kg measured 4 days post compound treatment
[4] = system: Mythimna separata; test: Stomach toxicity against Mythimna separata (Oriental armyworm) fourth-instar larvae reared on compound pre-treated corn leaves assessed as insect mortality at 50 mg/kg measured 4 days post compound treatment
[5] = system: Mythimna separata; test: Stomach toxicity against Mythimna separata (Oriental armyworm) fourth-instar larvae reared on compound pre-treated corn leaves assessed as insect mortality at 10 mg/kg measured 4 days post compound treatment
[6] = system: Spodoptera litura; test: Stomach toxicity against Spodoptera litura third-instar larvae reared on compound pre-treated cabbage leaves assessed as insect mortality measured 3 days post compound treatment
In short: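 Leaf-dip: cabbage leaf discs (5 cm × 3 cm) dipped 3 s in test solution, air-dried, placed singly in 80 cm³ boxes. Five third-instar larvae per disc. Water- and acetone-treated leaves as controls. Held at 25 ± 1 °C. Mortality scored on a dead/alive basis 3 days after treatment and Abbott-corrected.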

[7] = system: Spodoptera litura; test: Contact toxicity against Spodoptera litura fourth-instar larvae exposed to compound on thoracic tergite region assessed as insect mortality measured 48 hr post compound treatment
In short: (§1)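 Topical application: each fourth-instar larva received 1 µL of acetone dilution on the thoracic tergite via automatic microapplicator; five to seven concentrations. Acetone-only control. Usually 40 insects per dose, four replicates. Larvae returned to standard rearing at 25 ± 1 °C. Mortality read 48 h after treatment, Abbott-corrected, and LD50 (median lethal dose) derived.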

[8] = system: Ostrinia furnacalis; test: Contact toxicity against Ostrinia furnacalis (Asian corn borer) fourth-instar larvae exposed to compound on thoracic tergite region assessed as insect mortality measured 48 hr post compound treatment; in short: as §1
[9] = system: Helicoverpa armigera; test: Contact toxicity against Helicoverpa armigerafourth-instar larvae exposed to compound on thoracic tergite region assessed as insect mortality measured 48 hr post compound treatment; in short: as §1

SMILES	mortality at 5 mg/kg [1] [%]	mortality at 2.5 mg/kg [2] [%]	other results
CCc1ccc(C(=O)N(N(SOc2cccc(Cl)c2)C(=O)c2cc(C)cc(C)c2)C(C)(C)C)cc1	90	80	–
CC(C)(C)N(NC(=O)c1ccccc1)C(=O)c1ccccc1 [RH-5849]	–	–	mortality at 25 mg/kg [3]: 70%; mortality at 50 mg/kg [4]: 100%; mortality at 10 mg/kg [5]: 0%
CCc1ccc(C(=O)N(N(SOc2ccc(-c3ccccc3)cc2)C(=O)c2cc(C)cc(C)c2)C(C)(C)C)cc1	100	90	–
CCc1ccc(C(=O)N(N(SOc2ccccc2C(=O)OC)C(=O)c2cc(C)cc(C)c2)C(C)(C)C)cc1	100	60	–
Cc1cc(C)cc(C(=O)N(N(SOc2ccc(Cl)cc2)C(=O)c2ccc3c(c2C)OC(C)C3)C(C)(C)C)c1 (stereo not drawn)	100	90	–
CC(C)(C)N(C(=O)c1ccccc1)N(SOc1ccc(Cl)cc1)C(=O)c1ccccc1	–	–	mortality at 25 mg/kg [3]: 100%; mortality at 50 mg/kg [4]: 100%; mortality at 10 mg/kg [5]: 0%
CCc1ccc(C(=O)N(N(SOc2cccc(C)c2)C(=O)c2cc(C)cc(C)c2)C(C)(C)C)cc1	95	70	–
COc1cccc(C(=O)NN(C(=O)c2cc(C)cc(C)c2)C(C)(C)C)c1C [METHOXYFENOZIDE]	100	100	–
Cc1ccc(OSN(C(=O)c2ccccc2)N(C(=O)c2ccccc2)C(C)(C)C)cc1	–	–	mortality at 25 mg/kg [3]: 80%; mortality at 50 mg/kg [4]: 100%; mortality at 10 mg/kg [5]: 10%
CCc1ccc(C(=O)NN(C(=O)c2cc(C)cc(C)c2)C(C)(C)C)cc1 [TEBUFENOZIDE]	95	55	LC50 [6]: 11.2 mg/L (≈ 31.7 µM); LD50 [7]: 527 mg/kg; LD50 [8]: 59.4 mg/kg; mortality at 10 mg/kg [5]: 100%; LD50 [9]: 1310 mg/kg
CC(C)(C)N(NC(=O)c1ccc(Cl)cc1)C(=O)c1ccccc1 [HALOFENOZIDE]	70	10	mortality at 50 mg/kg [4]: 100%
CC(C)(C)N(C(=O)c1ccccc1)N(SOc1ccccc1)C(=O)c1ccccc1	–	–	mortality at 25 mg/kg [3]: 100%; mortality at 50 mg/kg [4]: 100%; mortality at 10 mg/kg [5]: 0%
CCc1ccc(C(=O)N(N(SOc2cccc(C(=O)OC)c2)C(=O)c2cc(C)cc(C)c2)C(C)(C)C)cc1	90	80	–
CCc1ccc(C(=O)N(N(SOc2c(Cl)cc(Cl)cc2Cl)C(=O)c2cc(C)cc(C)c2)C(C)(C)C)cc1	90	50	–
CCc1ccc(C(=O)N(N(SOc2ccc(C)cc2)C(=O)c2cc(C)cc(C)c2)C(C)(C)C)cc1	100	30	–
CCc1ccc(C(=O)N(N(SOc2cccc(OC)c2)C(=O)c2cc(C)cc(C)c2)C(C)(C)C)cc1	100	50	–
CCc1ccc(C(=O)N(N(SOc2ccc(OC)cc2)C(=O)c2cc(C)cc(C)c2)C(C)(C)C)cc1	100	80	–
CCc1ccc(C(=O)N(N(SOc2ccccc2Br)C(=O)c2cc(C)cc(C)c2)C(C)(C)C)cc1	100	30	–
Cc1cc(C)cc(C(=O)N(NC(=O)c2ccc3c(c2C)OC(C)C3)C(C)(C)C)c1 (stereo not drawn) [FUXIAN]	100	90	–
CCc1ccc(C(=O)N(N(SOc2ccc(Cl)cc2Cl)C(=O)c2cc(C)cc(C)c2)C(C)(C)C)cc1	90	40	–
CC(C)(C)N(C(=O)c1ccc(Cl)cc1)N(SOc1ccc(Cl)cc1)C(=O)c1ccccc1	30	0	mortality at 25 mg/kg [3]: 100%; mortality at 10 mg/kg [5]: 100%
CCc1ccc(C(=O)N(N(SOc2ccccc2)C(=O)c2cc(C)cc(C)c2)C(C)(C)C)cc1	90	70	mortality at 25 mg/kg [3]: 100%; mortality at 50 mg/kg [4]: 100%; mortality at 10 mg/kg [5]: 100%
CCc1ccc(C(=O)N(N(SOc2ccccc2C)C(=O)c2cc(C)cc(C)c2)C(C)(C)C)cc1	100	60	–
CCc1ccc(C(=O)N(N(SOc2ccccc2Cl)C(=O)c2cc(C)cc(C)c2)C(C)(C)C)cc1	95	80	–
CCc1ccc(C(=O)N(N(SOc2ccc(C)c(C)c2)C(=O)c2cc(C)cc(C)c2)C(C)(C)C)cc1	70	10	–
CCc1ccc(C(=O)N(N(SOc2ccccc2OC)C(=O)c2cc(C)cc(C)c2)C(C)(C)C)cc1	90	80	–
COc1cccc(C(=O)N(N(SOc2ccc(Cl)cc2)C(=O)c2cc(C)cc(C)c2)C(C)(C)C)c1C	100	100	–
CCc1ccc(C(=O)N(N(SOc2ccc(C(=O)OC)cc2)C(=O)c2cc(C)cc(C)c2)C(C)(C)C)cc1	100	100	–
CCc1ccc(C(=O)N(N(SOc2ccc(Br)cc2)C(=O)c2cc(C)cc(C)c2)C(C)(C)C)cc1	100	50	–
